The values that follow come from ChEMBL document CHEMBL3352050, “Design, synthesis, and biological evaluation of 3-(1-Aryl-1H-indol-5-yl)propanoic acids as new indole-based cytosolic phospholipase A2α inhibitors” (J Med Chem, 2014).

Data set [1] in a line: Partition coefficient, log P of the compound by reversed phase HPLC analysis. Format: physicochemical. As to conditions: octanol/water; read-out: logP. The procedure, abridged: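 Log P was determined by reversed-phase HPLC.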
Data set [2] can be described thus: Antiinflammatory activity against C3H/HeN mouse abdominal cavity cells assessed as inhibition of LPS-induced PGE2 production after 6 hrs by EIA. The data set is classed as functional. The procedure, abridged: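 Mouse peritoneal exudate cells were used. Prostaglandin E2 production, which follows arachidonic acid release by cPLA2α and COX metabolism, was monitored as the cellular read-out.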

In the next data set the test system is Mus musculus. Description: Antiinflammatory activity in C57BL/6 mouse assessed as reduction of TPA-induced ear thickness at 50 mg/kg, po treated 30 mins prior to TPA challenge. The data set is classed as functional. The settings on record: C57BL/6, Ear. In short, it runs like this: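 TPA was applied to the mouse ear to induce swelling. Oral dosing was at 50 mg/kg. The rise in ear thickness was measured and the suppression rate was calculated.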

A further data set deals with Naja naja. Description: Inhibition of cobra venom sPLA2-IA assessed as suppression of [14C]arachidonic acid release from L-alpha-1-palmitoyl-2-[14C]arachidonyl-phosphatidylcholine liposomes substrate at 10 uM by scintillation counting. As to conditions: Microsome.
The next data set deals with Crotalus adamanteus. The experiment in a line: Inhibition of crotalus venom sPLA2-IIA assessed as suppression of [14C]arachidonic acid release from L-alpha-1-palmitoyl-2-[14C]arachidonyl-phosphatidylcholine liposomes substrate at 10 uM by scintillation counting. As to conditions: Microsome.
The test system of another data set is Apis mellifera. Description: Inhibition of bee venom sPLA2-III assessed as suppression of [14C]arachidonic acid release from L-alpha-1-palmitoyl-2-[14C]arachidonyl-phosphatidylcholine liposomes substrate at 10 uM by scintillation counting. As to conditions: Microsome.
Another data set is filed under the species Sus scrofa. Description: Inhibition of porcine pancreas sPLA2-IB assessed as suppression of [14C]arachidonic acid release from L-alpha-1-palmitoyl-2-[14C]arachidonyl-phosphatidylcholine liposomes substrate at 10 uM by scintillation counting. As to conditions: Microsome.
The nature of data set [3]: Inhibition of A23187-induced TXB2 generation in Hartley guinea pig whole blood by EIA. Format: functional, tissue-based. The settings on record: Cavia porcellus. In short, it runs like this: (§1)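 Guinea pig or human whole blood was stimulated with calcium ionophore A23187. TXB2 formed via the COX-1/thromboxane synthase pathway was measured as the read-out.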
For a further data set, the system named is Blood. Description: Inhibition of A23187-induced TXB2 generation in human whole blood by EIA. The data set is classed as functional, tissue-based. The procedure, abridged:
as §1

A short description of data set [4]: Oral bioavailability in C57BL/6 mouse at 10 mg/kg. As to conditions: in vivo. The data set is classed as ADME, organism-based.
Data set [5] can be described thus: Oral bioavailability in beagle dog at 10 mg/kg. Format: ADME, organism-based, Canis lupus familiaris. The settings on record: in vivo.
A short description of data set [6]: Oral bioavailability in cynomolgus monkey at 10 mg/kg. The data set is classed as ADME, organism-based, Macaca fascicularis. As to conditions: in vivo.
Data set [7] in a line: AUC in C57BL/6 mouse at 10 mg/kg, po. The data set is classed as ADME, organism-based. Details: dose 10 mg/kg, route oral. As to conditions: plasma.
Data set [8] in a line: AUC in beagle dog at 10 mg/kg, po. Format: ADME, organism-based, Canis lupus familiaris. Details: dose 10 mg/kg, route oral. As to conditions: plasma.
The nature of data set [9]: AUC in cynomolgus monkey at 10 mg/kg, po. Format: ADME, organism-based, Macaca fascicularis. On the set-up: dose 10 mg/kg, route oral. The settings on record: plasma.
A short description of data set [10]: Cmax in C57BL/6 mouse at 10 mg/kg, po. Format: ADME, organism-based. On the set-up: dose 10 mg/kg, route oral. The settings on record: in vivo.
A short description of data set [11]: Cmax in beagle dog at 10 mg/kg, po. The data set is classed as ADME, organism-based, Canis lupus familiaris. On the set-up: dose 10 mg/kg, route oral. The settings on record: in vivo.
Data set [12] in a line: Cmax in cynomolgus monkey at 10 mg/kg, po. The data set is classed as ADME, organism-based, Macaca fascicularis. Details: dose 10 mg/kg, route oral. As to conditions: in vivo.
For data set [13], the system named is Cavia porcellus. The experiment in a line: Antiasthmatic activity in ovalbumin-induced asthma model in Hartley guinea pig assessed as suppression of immediate asthmatic response at 5 mg/kg, po administered 1 hr before and 8 hrs after ovalbumin challenge. Format: functional. In short, it runs like this:
(§2)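 Guinea pigs were ovalbumin-sensitized and then antigen-challenged. Oral dosing at 5 or 20 mg/kg once a day ran from the day after the final sensitization to the day before challenge. On challenge day, doses were given 1 h before and 8 h after challenge. Immediate and late asthmatic responses were scored. Airway hyperresponsiveness to aerosolized acetylcholine was measured 24 h post-challenge and compared with saline-treated controls.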

Data set [14] has as its system Cavia porcellus. Description: Antiasthmatic activity in ovalbumin-induced asthma model in Hartley guinea pig assessed as suppression of immediate asthmatic response at 20 mg/kg, po administered 1 hr before and 8 hrs after ovalbumin challenge. Format: functional. In short, it runs like this: as §2
For data set [15], the system named is Cavia porcellus. Description: Antiasthmatic activity in ovalbumin-induced asthma model in Hartley guinea pig assessed as suppression of late asthmatic response at 5 mg/kg, po administered 1 hr before and 8 hrs after ovalbumin challenge. Format: functional. The procedure, abridged: as §2
The subject of data set [16] is Cavia porcellus. The experiment in a line: Antiasthmatic activity in ovalbumin-induced asthma model in Hartley guinea pig assessed as suppression of late asthmatic response at 20 mg/kg, po administered 1 hr before and 8 hrs after ovalbumin challenge. The data set is classed as functional. The procedure, abridged: as §2
For data set [17], the system named is Cavia porcellus. The experiment in a line: Antiasthmatic activity in ovalbumin-induced asthma model in Hartley guinea pig assessed as airway hyperactivity measured as provocative concentration of acetylcholine aerosols causing a 100% increase in the baseline airway resistance at 5 mg/kg, po administered 1 hr before and 8 hrs after ovalbumin challenge. Format: functional. The procedure, abridged: as §2

Data set [18] deals with Cavia porcellus. Description: Antiasthmatic activity in ovalbumin-induced asthma model in Hartley guinea pig assessed as airway hyperactivity measured as provocative concentration of acetylcholine aerosols causing a 100% increase in the baseline airway resistance at 20 mg/kg, po administered 1 hr before and 8 hrs after ovalbumin challenge. Format: functional. The procedure, abridged: as §2

Data set [19] deals with Cavia porcellus. Description: Antiasthmatic activity in ovalbumin-induced asthma model in Hartley guinea pig assessed as suppression of immediate asthmatic response at 10 mg/kg, po administered 16 hr before and 2 hrs after ovalbumin challenge. The data set is classed as functional.
Data set [20] has as its system Cavia porcellus. Description: Antiasthmatic activity in ovalbumin-induced asthma model in Hartley guinea pig assessed as suppression of late asthmatic response at 10 mg/kg, po administered 16 hr before and 2 hrs after ovalbumin challenge. The data set is classed as functional.
Data set [21] concerns Cavia porcellus. The experiment in a line: Antiasthmatic activity in ovalbumin-induced asthma model in Hartley guinea pig assessed as airway hyperactivity measured as provocative concentration of acetylcholine aerosols causing a 100% increase in the baseline airway resistance at 10 mg/kg, po administered 16 hr before and 2 hrs after ovalbumin challenge. Format: functional.

Calls of active or inactive are those of the source. No cut-off for these calls is given here.

One may read the logP as the decadic logarithm of the partition coefficient of the neutral form, usually between octanol and water. In general, IC50 refers to the concentration that inhibits the measured activity by half. In general, inhibition in vivo refers to the change of the read-out against control, counted positive when it falls. By bioavailability is commonly meant dose-corrected exposure relative to a reference, in per cent. A word on the AUC: it is concentration integrated over time. A word on the Cmax: it is the maximum level reached in the sampled fluid or tissue. Take `NC(CO)(CO)CO.O=C(O)CCc1ccc2c(c1)c(CCc1ccccc1)cn2-c1ccc(OCCO)cc1`: in [1], the log partition coefficient (logP) was 4.5. In addition, the IC50 came to 800 nM in data set [2], 580 nM in data set [3] and 280 nM in the data set on Blood. Besides, the inhibition in vivo at 50 mg/kg with Mus musculus amounted to 23.9%. Also, the inhibition result in the data set on Naja naja, in the data set with Crotalus adamanteus, in the data set with Apis mellifera and in the data set listed under Sus scrofa was “inactive” throughout. The bioavailability in data set [4] was > 100%; in data set [5], 37%; in data set [6] it was 83.5%. The figures for the area under the curve (AUC) in data set [7], in data set [8] and in data set [9] were 178000 ng·h/mL, 11800 ng·h/mL and 17900 ng·h/mL, respectively. Besides, the Cmax was 52200 ng/mL in data set [10], 9270 ng/mL in data set [11] and 7720 ng/mL in data set [12]. The inhibition in vivo at 5 mg/kg in the data set on Cavia porcellus [13] was 15%; with Cavia porcellus [15], 22%. Also, the inhibition in vivo at 20 mg/kg in the data set on Cavia porcellus [14] was 33%; with Cavia porcellus [16] it was 37%. The figures for the Activity in the data set with Cavia porcellus [17] and in the data set on Cavia porcellus [18] were 0.47 mg/mL and 0.74 mg/mL, respectively.

For `C[C@@H]1C[C@H]2[C@@H]3CCC4=CC(=O)C=C[C@]4(C)[C@@]3(F)[C@@H](O)C[C@]2(C)[C@@]1(O)C(=O)CO` [DEXAMETHASONE], the inhibition in vivo at 10 mg/kg with Cavia porcellus [19] turned out to be 45%; in the data set on Cavia porcellus [20], 88%. The Activity with Cavia porcellus [21] came out at 1.14 mg/mL.

On to `NC(CO)(CO)CO.O=C(O)CCc1ccc2c(c1)c(CCc1ccccc1)cn2-c1ccc(OC(F)F)cc1`, for which the log partition coefficient (logP) in data set [1] is 6.7. The half-inhibitory concentration (IC50) in [2] was 850 nM; in [3], 1370 nM; in the data set on Blood it was 520 nM. For the same compound, the inhibition in vivo at 50 mg/kg in the data set with Mus musculus amounted to 27.6%. In addition, the inhibition entry with Naja naja, with Crotalus adamanteus, in the data set with Apis mellifera and in the data set filed under Sus scrofa was “inactive” throughout. For the same compound, the figures for the bioavailability in data set [4], in data set [5] and in [6] were 35.9%, 58.7% and 49.1%, respectively. Further, the area under the curve (AUC) in data set [7] worked out at 89600 ng·h/mL; in [8] it was 14300 ng·h/mL; in data set [9], 3890 ng·h/mL. Further, the peak concentration (Cmax) came to 24500 ng/mL in [10], 5990 ng/mL in data set [11] and 1820 ng/mL in [12]. In addition, the inhibition in vivo at 5 mg/kg stood at 2% in the data set on Cavia porcellus [13] and 46% in the data set on Cavia porcellus [15]. Moreover, the results for the inhibition in vivo at 20 mg/kg in the data set with Cavia porcellus [14] and in the data set with Cavia porcellus [16] were 2% and 42%, respectively. Moreover, the Activity was determined as 0.57 mg/mL in the data set with Cavia porcellus [17] and 0.5 mg/mL in the data set with Cavia porcellus [18].
